Results from ChEMBL document CHEMBL1629527, “In vitro antifungal activities of bis(alkylpyridinium)alkane compounds against pathogenic yeasts and molds” (Antimicrob Agents Chemother, 2010).

What was measured:
[1] = test system: Cryptococcus neoformans; test: Antifungal activity against Cryptococcus neoformans after 24 to 72 hrs by broth microdilution method; assay type: functional
Summary of the method: (§1)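 Broth microdilution MIC per CLSI M27-A3 (yeasts) or M38-A2 (molds). RPMI 1640 with L-glutamine, without bicarbonate, buffered to pH 7.0 with 0.165 M MOPS. Final test range for the compounds was 0.175–87.5 μM. Incubation at 35°C with visual reading at 24–72 h. MIC was the lowest concentration giving 100% inhibition versus the growth control (azoles 50% or 100%, by organism). Each isolate was run in duplicate in two independent experiments.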

[2] = test system: Candida tropicalis; test: Antifungal activity against Candida tropicalis after 48 to 72 hrs; assay type: functional
Summary of the method: (§2)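 MFC: after the MIC read, 30-μl aliquots from each well without visible growth were plated onto Sabouraud dextrose agar and incubated at 35°C. Reading was at 48–72 h for yeasts and up to 7 days for molds. MFC was the lowest concentration with no colonies.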

[3] = test system: Candida parapsilosis; test: Antifungal activity against Candida parapsilosis after 48 to 72 hrs; assay type: functional; summary of the method: as §2
[4] = test system: Pichia kudriavzevii; test: Antifungal activity against Candida krusei after 48 to 72 hrs; assay type: functional; summary of the method: as §2
[5] = test system: Meyerozyma guilliermondii; test: Antifungal activity against Candida guilliermondii after 48 to 72 hrs; assay type: functional; summary of the method: as §2
[6] = test system: Clavispora lusitaniae; test: Antifungal activity against Candida lusitaniae after 48 to 72 hrs; assay type: functional; summary of the method: as §2
[7] = test system: Cryptococcus neoformans; test: Antifungal activity against Cryptococcus neoformans after 48 to 72 hrs; assay type: functional; summary of the method: as §2
[8] = test system: Cryptococcus gattii species complex; test: Antifungal activity against Cryptococcus gattii after 48 to 72 hrs; assay type: functional, Cryptococcus bacillisporus; summary of the method: as §2
[9] = Toxicity against human erythrocytes assessed as hemolysis; assay type: cell-based, Erythrocyte
[10] = test system: Rhizopus arrhizus; test: Antifungal activity against Rhizopus oryzae 05-203111 after 48 to 72 hrs; assay type: functional
Summary of the method: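 After the broth microdilution MIC read, suspension from every well without visible growth was plated onto Sabouraud dextrose agar and incubated at 35°C, up to 7 days for molds. MFC was taken as the lowest drug concentration with no colonies.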

[11] = test system: Candida albicans; test: Antifungal activity against Candida albicans after 24 to 72 hrs by broth microdilution method; assay type: functional
Summary of the method: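 CLSI M27-A3 broth microdilution for yeasts in RPMI 1640 with L-glutamine and no bicarbonate, buffered with 0.165 M MOPS to pH 7.0. Compounds were dissolved in water and tested at 0.175–87.5 μM final, 35°C. MIC was read visually at 24–72 h as 100% inhibition versus growth control. For MFC, 30 μl from clear wells went onto SDA at 35°C for 48–72 h, reading the lowest concentration without colonies. Duplicates, two independent runs.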

[12] = test system: Candida tropicalis; test: Antifungal activity against Candida tropicalis after 24 to 72 hrs by broth microdilution method; assay type: functional; summary of the method: as §1
[13] = test system: Nakaseomyces glabratus; test: Antifungal activity against Candida glabrata after 24 to 72 hrs by broth microdilution method; assay type: functional; summary of the method: as §1
[14] = test system: Candida parapsilosis; test: Antifungal activity against Candida parapsilosis after 24 to 72 hrs by broth microdilution method; assay type: functional; conditions: Lodderomyces parapsilosis; summary of the method: as §1
[15] = test system: Candida dubliniensis; test: Antifungal activity against Candida dubliniensis after 24 to 72 hrs by broth microdilution method; assay type: functional; summary of the method: as §1
[16] = test system: Aspergillus flavus; test: Antifungal activity against Aspergillus flavus ATCC 204304 after 48 to 72 hrs; assay type: functional; summary of the method: as §2
[17] = Antifungal activity against Paecilomyces lilacinus 05-200601 after 24 to 72 hrs by broth microdilution method; assay type: functional; conditions: Purpureocillium lilacinum
Summary of the method: (§3)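 Mold isolates subcultured on potato dextrose agar, then tested by CLSI M38-A2 broth microdilution in RPMI 1640 (L-glutamine, no bicarbonate) buffered to pH 7.0 with 0.165 M MOPS. Compounds were dissolved in water and tested at a final 0.175–87.5 μM. Plates were incubated at 35°C. MIC was read visually as the lowest concentration giving 100% inhibition versus the growth control. Each isolate was run in duplicate in two independent experiments.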

[18] = test system: Rhizopus arrhizus; test: Antifungal activity against Rhizopus oryzae 05-203111 after 24 to 72 hrs by broth microdilution method; assay type: functional; summary of the method: as §3
[19] = test system: Aspergillus flavus; test: Antifungal activity against Aspergillus flavus ATCC 204304 after 24 to 72 hrs by broth microdilution method; assay type: functional; summary of the method: as §1
[20] = test system: Aspergillus flavus; test: Antifungal activity against Aspergillus flavus 05-203758 after 24 to 72 hrs by broth microdilution method; assay type: functional; summary of the method: as §1
[21] = test system: Aspergillus terreus; test: Antifungal activity against Aspergillus terreus 05-202844 after 24 to 72 hrs by broth microdilution method; assay type: functional; summary of the method: as §1
[22] = test system: Lomentospora prolificans; test: Antifungal activity against Scedosporium prolificans 05-203060 after 24 to 72 hrs by broth microdilution method; assay type: functional; summary of the method: as §3
[23] = test system: Scedosporium apiospermum; test: Antifungal activity against Scedosporium apiospermum 05-203100 after 24 to 72 hrs by broth microdilution method; assay type: functional; summary of the method: as §3
[24] = test system: Cunninghamella bertholletiae; test: Antifungal activity against Cunninghamella bertholletiae 99-12187 after 24 to 72 hrs by broth microdilution method; assay type: functional; summary of the method: as §1
[25] = test system: Lichtheimia corymbifera; test: Antifungal activity against Absidia corymbifera 04-200170 after 24 to 72 hrs by broth microdilution method; assay type: functional; summary of the method: as §1
[26] = test system: Cryptococcus gattii species complex; test: Antifungal activity against Cryptococcus gattii 05-200122 after 24 to 72 hrs by broth microdilution method; assay type: functional, Cryptococcus bacillisporus; summary of the method: as §1
[27] = test system: Cryptococcus neoformans; test: Antifungal activity against Cryptococcus neoformans 05-202523 after 24 to 72 hrs by broth microdilution method; assay type: functional; summary of the method: as §1
[28] = test system: Cryptococcus neoformans; test: Antifungal activity against Cryptococcus neoformans ATCC 90112 after 24 to 72 hrs by broth microdilution method; assay type: functional; summary of the method: as §1
[29] = test system: Candida tropicalis; test: Antifungal activity against Candida tropicalis 04-202361 after 24 to 72 hrs by broth microdilution method; assay type: functional; summary of the method: as §1
[30] = test system: Candida parapsilosis; test: Antifungal activity against Candida parapsilosis ATCC 22019 after 24 to 72 hrs by broth microdilution method; assay type: functional; conditions: Lodderomyces parapsilosis; summary of the method: as §1
[31] = test system: Pichia kudriavzevii; test: Antifungal activity against Candida krusei ATCC 6258 after 24 to 72 hrs by broth microdilution method; assay type: functional; summary of the method: as §1
[32] = test system: Candida albicans; test: Antifungal activity against Candida albicans ATCC 10231 after 24 to 72 hrs by broth microdilution method; assay type: functional; summary of the method: as §1
[33] = test system: Candida albicans; test: Antifungal activity against Candida albicans ATCC 90028 after 24 to 72 hrs by broth microdilution method; assay type: functional; summary of the method: as §1
[34] = test system: Clavispora lusitaniae; test: Antifungal activity against Candida lusitaniae after 24 to 72 hrs by broth microdilution method; assay type: functional; summary of the method: as §1
[35] = Antifungal activity against Exophiala jeanselmei 03-200268 after 24 to 72 hrs by broth microdilution method; assay type: functional; summary of the method: as §1

## CCCCCc1cc[n+](CCCCCCCCCCCC[n+]2ccc(CCCCC)cc2)cc1.[Cl-].[Cl-]
[1]
  MIC: 2.41 µg/mL
  MIC50: 1.48 µg/mL
  MIC90: 5.91 µg/mL
[2]
  MFC50: 0.75 µg/mL
  MFC90: 0.75 µg/mL
[2]; Candida tropicalis
  MFC: 0.38 µg/mL
[3]
  MFC50: >47 µg/mL
  MFC90: >47 µg/mL
[3]; Lodderomyces parapsilosis
  MFC: > 47 µg/mL
[4]
  MFC50: 2.96 µg/mL
  MFC90: 5.91 µg/mL
[4]; Pichia kudriavzevii
  MFC: 0.38 µg/mL
[5]
  MFC50: 0.75 µg/mL
  MFC90: 0.75 µg/mL
[5]; Meyerozyma guilliermondii
  MFC: 0.38 µg/mL
[6]
  MFC50: 1.48 µg/mL
  MFC90: 1.48 µg/mL
[6]; Clavispora lusitaniae
  MFC: 0.75 µg/mL
[7]
  MFC50: 1.48 µg/mL
  MFC90: 47 µg/mL
[7]; Cryptococcus neoformans
  MFC: 1.48 µg/mL
[8]
  MFC50: 1.48 µg/mL
  MFC90: 1.48 µg/mL
[8]; Cryptococcus gattii species complex
  MFC: 0.75 µg/mL
[9]
  HC50: > 129 µM
  IC50: > 48 µM
[10]
  MFC: 5.9 µg/mL
[11]
  MIC50: 1.48 µg/mL
  MIC90: 1.48 µg/mL
[12]
  MIC: 0.702 µg/mL
  MIC50: 0.75 µg/mL
  MIC90: 0.75 µg/mL
[13]
  MIC: 0.701 µg/mL
  MIC50: 0.75 µg/mL
  MIC90: 0.75 µg/mL
[14]
  MIC: > 47 µg/mL
  MIC50: > 47 µg/mL
  MIC90: > 47 µg/mL
[15]
  MIC: 0.805 µg/mL
  MIC50: 0.75 µg/mL
  MIC90: 0.75 µg/mL
[16]
  MFC: 47.3 µg/mL
[17]
  MIC: > 47.3 µg/mL
[18]
  MIC: 1.48 µg/mL
[19]
  MIC: 23.7 µg/mL
[20]
  MIC: 47.3 µg/mL
[21]
  MIC: 5.9 µg/mL
[22]
  MIC: 1.48 µg/mL
[23]
  MIC: 2.96 µg/mL
[24]
  MIC: 47.3 µg/mL
[25]
  MIC: > 47.3 µg/mL
[26]
  MIC: 0.74 µg/mL
[27]
  MIC: 47.3 µg/mL
[28]
  MIC: 1.48 µg/mL
[29]
  MIC: 0.74 µg/mL
[30]
  MIC: 0.74 µg/mL
[31]
  MIC: 5.9 µg/mL
[32]
  MIC: 1.48 µg/mL
[33]
  MIC: 1.48 µg/mL
[34]
  MIC: 0.86 µg/mL
  MIC50: 0.75 µg/mL
  MIC90: 1.48 µg/mL
[35]
  MIC: 1.48 µg/mL
